Measured values taken from ChEMBL document CHEMBL1955810, “Thieno[2,3-d]pyrimidinedione derivatives as antibacterial agents” (Eur J Med Chem, 2012).
Values after ≈ are worked out from the molar mass of the structure shown.

Legend:
[1] = Toxicity in sheep RBC assessed as hemolysis at 25 times MIC after 1 hr; format: cell-based, Ovis aries, Erythrocyte; details: sheep red blood cells, read-out: Activity
Outline: (§1)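 Sheep RBCs separated from plasma and white cells by centrifugation, washed twice in TBS (10 mM Tris, 150 mM NaCl, pH 7.0), diluted to 1%. Treated with increasing concentrations of compound in DMSO, 37 °C for 1 h, in duplicate. Supernatant absorbance at 414 nm for hemoglobin release; DMSO set as 0%, 1% Triton X as 100% hemolysis.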

[2] = Therapeutic index, ratio of LD50 for mouse NIH/3T3 cells to MIC for vancomycin-resistant Staphylococcus aureus MI; format: cell-based; details: read-out: TI
Outline: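 Index computed as LD50 from NIH-3T3 MTS viability (24 h exposure, 10–100 mg/L, nonlinear regression) divided by VRSA MIC from broth microdilution (5 × 10⁵ CFU/mL, 35°C, 18–24 h, visual read).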

[3] = Cytotoxicity against mouse NIH/3T3 cells after 24 hrs by MTS assay; format: cell-based, NIH3T3; details: read-out: LD50
Outline: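 NIH-3T3 mouse embryo fibroblasts kept in DMEM with 10% FBS, about 10,000 cells per well, attached overnight. Treated 24 h with 10, 25, 50 or 100 mg/L compound (DMSO) in DMEM/FBS. MTS added in fresh DMEM for 1 h at 37 °C, absorbance at 490 nm. Four replicates, media negative and 5% DMSO positive controls. Viability relative to untreated cells; LD50 by nonlinear regression.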

Staphylococcus aureus [4] = test: Antibacterial activity against vancomycin-intermediate Staphylococcus aureus Mu50 after 18 to 24 hrs by broth microdilution method; format: functional
Outline: (§2)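 Strains grown overnight at 35°C on tryptic soy agar; 0.5 McFarland saline suspension diluted in Mueller-Hinton broth, final inoculum 5 × 10⁵ CFU/mL. Twofold serial dilutions, final 0.06 to 32 mg/L, in MHB; incubated 35°C for 18–24h. MIC read visually as lowest concentration preventing growth.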

Staphylococcus aureus [5] = test: Antibacterial activity against methicillin-resistant Staphylococcus aureus 494 after 18 to 24 hrs by broth microdilution method; format: functional
Outline: (§3)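 MIC by broth microdilution in Mueller-Hinton broth. Strains grown overnight at 35°C on tryptic soy agar, suspended in saline to 0.5 McFarland, diluted in MHB, final inoculum 5 × 10⁵ CFU/mL. Twofold serial dilutions, final 0.06 to 32 mg/L. Incubated 35°C for 18–24 h. MIC read visually as lowest concentration preventing growth.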

Staphylococcus aureus [6] = test: Antibacterial activity against vancomycin-resistant Staphylococcus aureus MI after 18 to 24 hrs by broth microdilution method; format: functional; outline: as §3
Streptococcus pneumoniae = test: Antibacterial activity against Streptococcus pneumoniae ATCC 49619 after 18 to 24 hrs by broth microdilution method; format: functional; outline: as §2
Enterococcus faecium = test: Antibacterial activity against vancomycin-resistant Enterococcus faecium 7303 after 18 to 24 hrs by broth microdilution method; format: functional; outline: as §3
Escherichia coli = test: Antibacterial activity against Escherichia coli ATCC 25922 after 18 to 24 hrs by broth microdilution method; format: functional; outline: as §2
Pseudomonas aeruginosa = test: Antibacterial activity against Pseudomonas aeruginosa ATCC 27853 after 18 to 24 hrs by broth microdilution method; format: functional; outline: as §2
Klebsiella pneumoniae = test: Antibacterial activity against Klebsiella pneumoniae CEF 3978 after 18 to 24 hrs by broth microdilution method; format: functional; outline: as §2
Klebsiella aerogenes = test: Antibacterial activity against Enterobacter aerogenes CEF 3978 after 18 to 24 hrs by broth microdilution method; format: functional; outline: as §2
[7] = Toxicity in sheep RBC assessed as hemolysis at 50 times MIC after 1 hr; format: cell-based, Ovis aries, Erythrocyte; details: sheep red blood cells, read-out: Activity; outline: as §1

| Compound | hemolysis at 1 h, 25 times MIC [1] | selectivity ratio [2] | CC50 at 24 h [3] | MIC (Staphylococcus aureus [4]) | MIC (Staphylococcus aureus [5]) | MIC (Staphylococcus aureus [6]) | MIC (Streptococcus pneumoniae) | MIC (Enterococcus faecium) | MIC (Escherichia coli) | MIC (Pseudomonas aeruginosa) | MIC (Klebsiella pneumoniae) | MIC (Klebsiella aerogenes) | hemolysis at 1 h, 50 times MIC [7] |
| --- | --- | --- | --- | --- | --- | --- | --- | --- | --- | --- | --- | --- | --- |
| CC(C)C1Cc2sc3[nH]c(=O)n(C/C=C/c4ccc(O)cc4)c(=O)c3c2C(Cc2ccccc2)C1 (stereo unspecified) | 7% | 5 | 42 µg/mL (≈ 86.3 µM) | 16 µg/mL (≈ 32.9 µM) | 16 µg/mL (≈ 32.9 µM) | 8 µg/mL (≈ 16.4 µM) | 32 µg/mL (≈ 65.8 µM) | 8 µg/mL (≈ 16.4 µM) | 32 µg/mL (≈ 65.8 µM) | 16 µg/mL (≈ 32.9 µM) | 32 µg/mL (≈ 65.8 µM) | 32 µg/mL (≈ 65.8 µM) | – |
| CCOC(=O)c1sc2[nH]c(=O)n(C/C=C/c3ccc(O)cc3)c(=O)c2c1CCc1ccccc1 | – | 26 | 52 µg/mL (≈ 109 µM) | 2 µg/mL (≈ 4.2 µM) | 2 µg/mL (≈ 4.2 µM) | 2 µg/mL (≈ 4.2 µM) | 8 µg/mL (≈ 16.8 µM) | 4 µg/mL (≈ 8.39 µM) | > 32 µg/mL | 32 µg/mL (≈ 67.1 µM) | 32 µg/mL (≈ 67.1 µM) | 16 µg/mL (≈ 33.6 µM) | 2% |
| COc1ccc(/C=C/Cn2c(=O)[nH]c3sc4c(c3c2=O)C(Cc2ccccc2)CC(C(C)C)C4)cc1 (stereo unspecified) | – | 4 | 120 µg/mL (≈ 240 µM) | > 32 µg/mL | > 32 µg/mL | > 32 µg/mL | 32 µg/mL (≈ 63.9 µM) | > 32 µg/mL | > 32 µg/mL | > 32 µg/mL | > 32 µg/mL | 32 µg/mL (≈ 63.9 µM) | – |
| CCOC(=O)c1sc2[nH]c(=O)n(C/C=C/c3ccc(OC)cc3)c(=O)c2c1CCc1ccccc1 | – | 3 | 98 µg/mL (≈ 200 µM) | > 32 µg/mL | > 32 µg/mL | > 32 µg/mL | > 32 µg/mL | > 32 µg/mL | > 32 µg/mL | > 32 µg/mL | > 32 µg/mL | 8 µg/mL (≈ 16.3 µM) | – |
| CCOC(=O)c1c(NC(=O)NC/C=C/c2ccc(O[Si](C)(C)C(C)(C)C)cc2)sc2c1C(Cc1ccccc1)CC(C(C)C)C2 (stereo unspecified) | – | – | – | > 32 µg/mL | > 32 µg/mL | > 32 µg/mL | > 32 µg/mL | > 32 µg/mL | > 32 µg/mL | > 32 µg/mL | > 32 µg/mL | > 32 µg/mL | – |
| CCOC(=O)c1sc(NC(=O)NC/C=C/c2ccc(O[Si](C)(C)C(C)(C)C)cc2)c(C(=O)OCC)c1CCc1ccccc1 | – | – | – | > 32 µg/mL | > 32 µg/mL | > 32 µg/mL | > 32 µg/mL | > 32 µg/mL | > 32 µg/mL | > 32 µg/mL | > 32 µg/mL | > 32 µg/mL | – |
| CCOC(=O)c1sc(NC(=O)NC/C=C/c2ccc(OC)cc2)c(C(=O)OCC)c1CCc1ccccc1 | – | – | – | > 32 µg/mL | > 32 µg/mL | > 32 µg/mL | > 32 µg/mL | > 32 µg/mL | > 32 µg/mL | > 32 µg/mL | > 32 µg/mL | > 32 µg/mL | – |
| CN[C@H](CC(C)C)C(=O)N[C@H]1C(=O)N[C@@H](CC(N)=O)C(=O)N[C@H]2C(=O)N[C@H]3C(=O)N[C@H](C(=O)N[C@H](C(=O)O)c4cc(O)cc(O)c4-c4cc3ccc4O)[C@H](O)c3ccc(c(Cl)c3)Oc3cc2cc(c3O[C@@H]2O[C@H](CO)[C@@H](O)[C@H](O)[C@H]2O[C@H]2C[C@](C)(N)[C@H](O)[C@H](C)O2)Oc2ccc(cc2Cl)[C@H]1O [VANCOMYCIN] | – | – | – | – | – | – | 0.5 µg/mL (≈ 0.345 µM) | > 32 µg/mL | – | > 32 µg/mL | – | – | – |
